# Measured values taken from PMC10413622 (Nuclear medicine and biology, 2022).
# “Also recorded” adds a separate entry of the source.
# Experiments:
# [1] = determined at pH 6.8; cited from earlier work
# [2] = tested on: Caco-2 cells; assay: Caco-2 permeability assay; assay type: in vitro ADME; details: 10 μM, pH 7.4, 2 h
# Method in brief: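 Caco-2 cells grown in DMEM under 5% CO₂, seeded at 5 × 10⁵/well on polycarbonate filter inserts and differentiated 21 ± 4 days. Test compound at 10 μM final in HBSS with 25 mM HEPES, pH 7.4, 37 °C, added donor side. A→B and B→A runs were done with and without elacridar. Receiver was sampled over 2 h and donor at 0 and 2 h, then analysed by LC-MS/MS. Papp = […]/(A × C₀,donor) × 10⁶.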
# [3] = tested on: P2Y12R; details: read-out: IC50 (affinity); cited from earlier work
# [4] = Microsome stability assay; assay type: in vitro ADME, mouse; details: 1 μM test compound, NADPH, 37 °C
# Method in brief: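 Mouse liver microsomes in 100 mM K₃PO₄ pH 7.4 with 10 mM MgCl₂ and 1 μM test compound were pre-incubated 10 min at 37 °C. Reactions were started with 1 mM NADPH. They were quenched at 0, 10, 20 and 40 min with stop solution in acetonitrile, centrifuged at 4000g for 20 min, diluted in 0.1% formic acid and quantified by LC-MS/MS.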
# [5] = tested on: other purinergic receptors; details: cited from earlier work
# [6] = MicroPET imaging in rhesus macaque; assay type: in vivo; details: rhesus macaque n = 1, i.v. bolus, 60 min dynamic scan
# Method in brief: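 One mature female rhesus monkey (9.36 kg) was anaesthetised with Telazol, intubated, and maintained on isoflurane, with a hind-limb venous catheter and head secured. Tracer 4.90 mCi was given as a bolus over 1 min. The brain was imaged for 60 min (5×1, 2×2.5, 2×5, 4×10 min frames), with attenuation and scatter correction and 3D MAP reconstruction. A whole-brain volumetric ROI drawn on the summed image gave the TAC.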
# [7] = Stability of radiotracer in formulation; assay type: physicochemical
# [8] = mouse, in vivo, 1 h
# [9] = In vitro human plasma stability of radiotracer; assay type: in vitro ADME; details: 37 °C, HPLC
# Method in brief: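 Formulated radiotracer (46 μCi) was mixed into human plasma, with aliquots held at 37 °C. Aliquots were quenched at 0, 5, 15, 30 and 60 min with ice-cold MeCN and centrifuged at 12,500g for 10 min. Supernatant went to radio-HPLC (C18, 70–95% MeCN with 0.1% TFA over 15 min). Controls of tracer without plasma were run at 0 and 60 min.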
# [10] = Dynamic PET/CT imaging in mice; assay type: in vivo, mouse
# Method in brief: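 Subjects were female C57BL/6 wild-type mice aged 3 months and one male P2Y12R total-KO mouse (C57BL/6 background, 11 months), under isoflurane (2–3.5% induction, 1–2.5% maintenance). Tracer was given by tail vein at 300 μCi, formulated in saline with 10% ethanol. Imaging was 60 min list-mode dynamic PET (4×15 s, 4×1 min, 11×5 min), OSEM-3D with scatter and attenuation correction, then CT. ROIs were applied to dynamic data to give TACs in %ID/g.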
# [11] = mice, i.v., 5 min post injection
smiles,measurement,setting,value
CCOC(=O)c1cc(C#N)c(N2CCC(C(=O)NS(=O)(=O)Cc3ccccc3)CC2)nc1C [AZD1283],logD,[1],2.8
same,Caco-2 efflux ratio BA/AB,[2],5.3
same,Caco-2 apparent permeability AB,[2]; A→B,4.48
same,IC50,[3],11 nM
same,half-life in mouse liver microsomes,[4],37 min
same,selectivity for P2Y12R over other purinergic receptors,[5],selective for P2Y12R over other purinergic receptors
CCOC(=O)c1cc([11C]#N)c(N2CCC(C(=O)NS(=O)(=O)Cc3ccccc3)CC2)nc1C [[^11C]AZD1283],peak brain uptake (PET),[6],0.37 SUV
same,intact tracer after incubation in formulation,[7]; 90 min in formulation (saline with 10% ethanol),> 99%
same,time stable in formulation and resistant to radiolysis,[7]; post end-of-synthesis,> 90 min
same,"ex vivo biodistribution, blood",[8],0.9% ± 0.40 %ID/g
same,"ex vivo biodistribution, brain",[8],0.02% ± 0.01 %ID/g
same,"ex vivo biodistribution, liver",[8],106 ± 29.70 %ID/g
same,loss of parent / radio-metabolites in human plasma,[9]; 0-60 min incubation,no loss of parent or detection of radio-metabolites; also recorded: no loss of parent tracer or appearance of radio-metabolites
same,intact tracer after incubation in human serum,[9]; 60 min incubation,> 99%
same,CNS uptake in P2Y12R knockout mouse (PET),"[10]; P2Y12R total KO male mouse n = 1, 60 min dynamic scan",no CNS uptake
same,brain uptake (PET),[10]; [11],0.55 ± 0.37 %ID/g
same,liver uptake (PET),[10]; [11],58.28 ± 18.75 %ID/g
same,brain peak uptake (PET),"[10]; naïve wild-type mice n = 3, i.v., 15 s post injection",3.46 ± 2.0 %ID/g
